CaV13 ICDI inh: Primary screen for inhibitors of IQ motif and Ca2+-dependent inactivation inhibitor domain binding in CACNA1D, Förster resonance energy transfer in living cells, …; HEK cells, CFP/YFP FRET ICDI-IQ, plate reader, 10 min; percent FRET-ratio fall versus neutral wells; inhibition, % at 12.3 µM; actives 0.098% (n = 340,000); AID 743397;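 active = mean replicate inhibition of at least 30% and at least 1% of replicates passing that level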;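 also: 0% = median of the neutral control wells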
HDAC3 inhib: HDAC3 deacetylase inhibitors, primary screen, biochemical, fluorescence, cell-free homogeneous; Histone deacetylase 3 (Homo sapiens), O15379; recombinant HDAC3, fluorogenic peptide/trypsin coupled; inhibition, % at 8.3 µM; actives 0.15% (n = 320,000); AID 2718, 2010; in the data active = inhibition above about 26%, passing the limit was not always enough
Runt-SMMHC FRET: inhibitors of RUNX1 Runt–CBFb-SMMHC binding, primary screen, biochemical, FRET, Cerulean-Runt, Venus-CBFb-SMMHC, uHTS; actives 0.74% (n = 220,000); AID 1434, 2008; Cerulean-Runt/Venus-CBFb-SMMHC FRET ratio 530/480, 1 h; Runt-related transcription factor 1 (Homo sapiens) + Core-binding factor subunit beta …; inhibition, % at 20 µM;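 active = mean inhibition across duplicate retests at 20 µM reaching about 50%, limit read from the data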;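 also: 0% = DMSO wells and 100% = wells with excess untagged CBFb-SMMHC; inhibitors lower the FRET ratio by blocking Runt binding to CBFb-SMMHC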
Runt-CBFb FRET: inhibitors of RUNX1 Runt–CBFb binding, primary screen, biochemical, FRET, Cerulean-Runt, Venus-CBFb, uHTS; inhibition, % at 20 µM; actives 0.46% (n = 220,000); Cerulean-Runt/Venus-CBFb FRET ratio 530/480, 1 h;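 active = inhibition over about 50% at 20 µM in the single-dose screen, limit read from the data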;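 also: 0% = DMSO wells and 100% = excess unlabeled CBFb competitor control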
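Schedule: protein complex preformed 1 h, compound exposure 1 h, room temperature, dark; test system: Cerulean-labeled Runt domain protein; amount: 100 nM per protein; buffer or medium: Tris 50 mM pH 7.5, KCl, K2SO4, 0.01% BSA; read-out: loss of energy transfer signal; detection: FRET fluorescence; controls: 5 µM unlabeled CBFb as full-inhibition high control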
LANA-H2A inh: blockers of LANA interaction with H2A/H2B – biochemical, FP readout, HTS, primary screen; inhibition, % (test concentration not listed); cell-free LANA-H2A/H2B peptide, fluorescence polarization; actives 0.6% (n = 320,000); in the data active = inhibition mostly above about 10%, no sharp cut-off; inactive = mostly below about 6.7%
Target sequence (Q9QR71 whole entry, looked up): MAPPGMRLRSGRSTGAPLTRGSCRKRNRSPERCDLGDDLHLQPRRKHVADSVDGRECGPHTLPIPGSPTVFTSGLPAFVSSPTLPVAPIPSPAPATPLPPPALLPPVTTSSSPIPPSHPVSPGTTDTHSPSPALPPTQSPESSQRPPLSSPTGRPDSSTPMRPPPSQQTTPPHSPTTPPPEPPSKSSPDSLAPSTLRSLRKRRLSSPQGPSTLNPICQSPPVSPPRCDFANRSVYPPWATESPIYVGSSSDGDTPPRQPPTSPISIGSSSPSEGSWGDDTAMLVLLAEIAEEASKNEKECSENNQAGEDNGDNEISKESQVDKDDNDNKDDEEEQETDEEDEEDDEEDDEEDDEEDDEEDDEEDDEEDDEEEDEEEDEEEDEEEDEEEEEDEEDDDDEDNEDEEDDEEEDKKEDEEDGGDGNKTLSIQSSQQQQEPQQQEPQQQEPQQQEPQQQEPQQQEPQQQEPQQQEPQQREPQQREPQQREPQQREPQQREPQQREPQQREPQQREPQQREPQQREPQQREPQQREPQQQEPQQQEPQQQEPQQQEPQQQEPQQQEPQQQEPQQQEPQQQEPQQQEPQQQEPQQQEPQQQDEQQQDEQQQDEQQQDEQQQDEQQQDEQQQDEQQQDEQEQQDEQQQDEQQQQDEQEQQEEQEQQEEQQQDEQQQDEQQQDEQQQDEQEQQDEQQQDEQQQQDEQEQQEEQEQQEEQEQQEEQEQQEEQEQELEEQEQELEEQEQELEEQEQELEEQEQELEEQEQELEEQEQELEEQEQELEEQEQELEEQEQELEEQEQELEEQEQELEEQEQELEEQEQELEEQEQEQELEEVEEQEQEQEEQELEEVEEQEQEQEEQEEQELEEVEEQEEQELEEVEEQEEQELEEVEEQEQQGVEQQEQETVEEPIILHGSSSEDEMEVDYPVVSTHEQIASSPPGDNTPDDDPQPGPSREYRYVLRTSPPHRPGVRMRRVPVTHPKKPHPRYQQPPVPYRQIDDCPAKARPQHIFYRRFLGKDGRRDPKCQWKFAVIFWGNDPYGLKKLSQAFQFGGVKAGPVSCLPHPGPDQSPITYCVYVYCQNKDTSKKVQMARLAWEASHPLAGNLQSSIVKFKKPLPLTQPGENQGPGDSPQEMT
RanGTP-Impb inh: inhibitors of RanGTP-importin-beta interaction, primary screen, biochemical, FRET, CFP-Ran, YFP-importin-beta, homogeneous; Ran GTPase (GTP-bound) - importin-beta complex; cell-free CFP-Ran/YFP-importin-beta FRET ratio; inhibition, % (test concentration not listed); actives 1.1% (n = 300,000);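 active = more than half of the replicate wells show a fall in the fluorescence ratio signal beyond about 16%, limit read from the data, passing the limit was not always enough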;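 also: 0% = DMSO wells and 100% = Ran loaded with GDP instead of GTP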
Numbers without * were called inactive; ? = inconclusive; . = no result shown; + = active, no number. An excerpt weighted towards active compounds, which were near 1.9% of everything screened.

SMILES | CaV13 ICDI inh | HDAC3 inhib | Runt-SMMHC FRET | Runt-CBFb FRET | LANA-H2A inh | RanGTP-Impb inh
Nc1c(C(=O)NCc2ccco2)c2nc3ccccc3nc2n1CCc1ccccc1 | ? | . | 76.0* | 38.1 | . | 55.6*
Cc1ccc(C2=NN(CC(=O)NCCN(C)C)C(=O)CC2)cc1 | -19.0 | 3.4 | . | . | 1.2 | 2.4
Cc1ccc(/C=C2/CNC/C(=C/c3ccc(C)cc3)C2=O)cc1 | -6.4 | . | . | . | . | .
CCOc1ccc2nc(NCCNC(=O)Nc3ccccc3)c(C#N)cc2c1 | -10.5 | -0.3 | 25.4 | 7.7 | -2.5 | 86.4*
COCCn1c(N)c(C(=O)c2cccc(S(=O)(=O)N3CCCCCC3)c2)c(=O)[nH]c1=O | -6.7 | -0.5 | . | . | 3.2 | .
COc1cc(-c2nc(-c3ccc4c(c3)-c3ccccc3S4(=O)=O)c(-c3ccccc3)[nH]2)cc(OC)c1OC | . | 6.2 | -108.1 | -53.0 | -3.3 | -6.6
O=C(N/N=C/c1coc2ccc(Cl)cc2c1=O)c1ccncc1 | -7.9 | 8.1 | . | . | 4.3 | -0.3
CCCCc1nnc(NC(=O)CCSc2ccccc2)s1 | -8.7 | -3.8 | -5.0 | 2.3 | -6.2 | ?
O=c1oc2cc(O)ccc2c2c1CCCC2 | -3.8 | -200.8 | 108.1* | 48.1 | 0.2 | 9.8
Cc1ccc(C(=O)Oc2cc(N)n(S(=O)(=O)c3ccc(F)cc3)n2)cc1 | -3.6 | -2.2 | . | . | -3.2 | -1.8
CCCOc1ccc2cc(C(=O)NCc3ccccc3)c(=O)oc2c1 | -0.9 | -14.4 | . | . | -4.4 | 58.9*
CCc1ccc[n+](-c2nc3ccccc3nc2C(=C=[N-])C#N)c1 | -13.6 | 5.6 | 5.4 | -16.9 | 0.8 | 30.6*
CN(C)CCOCCOc1ccc(Cl)cc1Br | -4.2 | 3.8 | -2.0 | 0.3 | 12.0* | -2.8
O=S(Cc1ccc(Cl)cc1)CC(O)COCc1ccc(Cl)cc1 (stereo not given) | -5.0 | 1.3 | -1.3 | 0.0 | 19.1* | 2.3
O=c1[nH]c2ccccc2c(=O)c2ccccc12 | -7.9 | . | . | . | . | .
C[C@H](CO)N1C[C@H](C)[C@@H](CN(C)Cc2ccc(-c3ccccc3)cc2)Oc2c(NC(=O)Cc3ccccc3)cccc2C1=O | . | 18.7 | . | . | -5.1 | .
C[n+]1ccccc1/C=C1\Sc2ccccc2N1CCO | -2.4 | 6.3 | . | . | -11.5 | -1.5
O=C(C1CCN(Cc2ccc(Cl)cc2)CC1)N1CCN(C(c2ccccc2)c2ccccc2)CC1 | -2.9 | 1.6 | -0.9 | -1.5 | -1.4 | 0.9
CC(C)OC(=O)CSc1nnc2n1C(C)(C)Cc1ccccc1-2 | -5.3 | 5.5 | 131.7* | 121.0* | 6.9 | -2.6
CC(=O)c1ccc(OCC(=O)OCC(=O)Nc2sccc2C(N)=O)cc1 | -18.5 | 1.0 | . | . | 15.7* | .
O=c1[nH]nc(-c2ccc(F)cc2)cc1Cc1cccs1 | -4.7 | 2.7 | -1.8 | 1.1 | 5.9 | -1.1
Cc1cc2c(c(=O)n1CCN(C)C)C(c1ccc(Cl)cc1)C(C#N)=C(N)O2 (stereo not given) | -5.8 | -0.7 | -1.7 | 0.4 | 0.6 | 2.4
Cc1cccn2c(=O)c3cc(C(=O)NCCN4CCOCC4)c(=N)n(Cc4ccc(F)cc4)c3nc12 | 102.0* | -69.3 | . | . | 12.5 | 161.9*
NC(=S)N/N=C/c1ccccc1OC(=O)c1cc2ccccc2oc1=O | -2.6 | -2.7 | . | . | 0.0 | 5.6
Brc1ccc(CNCCCSc2ncccn2)cc1 | -2.4 | 34.5* | . | . | -2.5 | 1.2
SMILES | CaV13 ICDI inh | HDAC3 inhib | Runt-SMMHC FRET | Runt-CBFb FRET | LANA-H2A inh | RanGTP-Impb inh
O=C(Nc1cccc(-n2cnnn2)c1)C1CCCN(C(=O)Cc2cccc(Cl)c2)C1 (stereo not given) | -17.1 | . | . | . | . | .
O=C(Nc1ccc(-c2ccco2)cc1)C1CCCN(Cc2ccco2)C1 (stereo not given) | 37.2* | . | . | . | . | .
O=C(Cc1ccc(Cl)cc1)Oc1cccc2cccnc12 | . | 5.0 | 4.8 | 1.7 | 13.3 | .
C/C=C/Cn1cccc(C(=O)Nc2ccc(OC)cc2)c1=O | -4.9 | 3.7 | -0.6 | 0.9 | 3.0 | -1.6
Cc1ccc(C2C(C#N)=C(N)Oc3cc(N)ccc32)cc1 (stereo not given) | -6.0 | 1.6 | . | . | 0.6 | 90.0*
O=C(c1ccc(-c2cccc(C(F)(F)F)c2)o1)N1CCCC(C(F)(F)F)C1 (stereo not given) | -3.9 | 29.8* | . | . | -1.9 | -2.3
CCOC(=O)CSc1nnc2n1C(C)(C)Cc1ccccc1-2 | -8.7 | 4.9 | -8.5 | -3.3 | 1.5 | ?
CCOC(=O)c1ccc(NC(=O)CN2C(=O)C(CC)SC(CC)C2=O)cc1 (stereo not given) | -5.3 | -1.5 | 2.9 | -0.8 | 37.9* | 3.9
CN1CCC(OC(=O)Cc2ccc(Cl)cc2)CC1 | 10.4 | -0.9 | 2.1 | 0.8 | 2.1 | 2.6
C=CCNC(=S)NNC(=O)c1ccc(OCC(C)C)cc1 | -7.6 | -0.4 | -2.3 | 1.6 | 19.2* | 5.4
Cc1cccn2c(=O)c3cc(C(=O)NCCN4CCOCC4)c(=N)n(CCN4CCOCC4)c3nc12 | 13.5 | -98.9 | . | . | -0.6 | 127.8*
CSc1c2c([nH]c(=O)c1C#N)-c1ccccc1CC2 | -4.5 | . | . | . | . | .
CCOC(=O)Cc1c(C)c2c(O)cc(O)cc2oc1=O | -3.8 | -24.7 | 67.6* | 39.6 | -5.7 | 8.5
COc1ccc(/C=C/C(=O)O/N=C(\N)c2ccccn2)cc1OC | -2.0 | 5.7 | . | . | 20.7* | .
COc1ccc(C2C(C#N)=C(N)Oc3cc(O)ccc32)cc1C (stereo not given) | 10.1 | -15.1 | . | . | 4.8 | 67.1*
COc1ccc(-c2cc(C(F)(F)F)c3c(n2)sc2c(O)cc(=O)[nH]c23)c(OC)c1 | -16.3 | 4.4 | -114.6 | -11.7 | -9.8 | -41.8
O=C1OCCN1C(=O)[C@H]1[C@H](c2ccc(F)cc2)C(c2cccc(Cl)c2)=NN1c1ccccc1 | -9.8 | . | . | . | . | .
CCCCn1c(=NC(C)=O)c(C#N)cc2c(=O)n3cccc(C)c3nc21 | -4.2 | -26.9 | . | . | 3.2 | 85.0*
O=C(Nc1cccc(Cl)c1)Nc1csc([N+](=O)[O-])c1 | -5.3 | . | -1.4 | -1.3 | -2.6 | 1.5
